Data: ChEMBL document CHEMBL1157725 (Bioorg Med Chem, 2010)

Legend:
[1] = Inhibition of tubulin in rat A10 cells assessed as induction of cellular microtubule disassembly after 18 hrs by indirect immunofluorescence technique; assay type: cell-based; details: A10, 18 h
Outline: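 A-10 cells plated on glass coverslips and treated with compound at varying concentrations for 18 h. After fixation, microtubules immunostained with a β-tubulin antibody (indirect immunofluorescence) and nuclei stained with DAPI. Read by fluorescence microscopy. Percentage of cellular microtubule loss estimated visually across the concentration range.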

MCF7 = assay: Antiproliferative activity against human MCF7 cells after 24 hrs by SRB assay; assay type: functional, cell-based; details: MCF7, 24 h
Outline: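 MCF-7 cells are grown for 24 h with or without drug, then for a further 48 h. Total cell protein is measured by sulforhodamine B staining, and the IC₅₀ is derived from it.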

In the case of `COc1ccc(/C=C\c2cc(OC)c(OC)c(OC)c2)cc1O` [COMBRETASTATIN A4], the EC50 [1] is reported as < 25 nM and the IC50 (MCF7) is reported as 32 nM.
